Measured values as given in ChEMBL document CHEMBL4376900, “Structure-Activity Relationship of Antischistosomal Ozonide Carboxylic Acids” (J Med Chem, 2020).
In brackets after ≈: the same amount, converted by molar mass.

Key:
[1] = Partition coefficient, logD of the compound at pH 7.4 by HPLC analysis; assay type: physicochemical; conditions: octanol/water
[2] = Kinetic solubility in pH 6.5 phosphate buffer incubated for 30 mins by nephelometry; assay type: physicochemical; conditions: read-out: Kinetic_solubility
Method in brief: (§1)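 DMSO stocks (10 mg/mL) diluted into pH 6.5 phosphate buffer or 0.01 M HCl (about pH 2.0) at 1% final DMSO. After 30 min, a solubility range was determined by nephelometry.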

[3] = Kinetic solubility in pH 2.0 0.01M HCl buffer incubated for 30 mins by nephelometry; assay type: physicochemical; conditions: read-out: Kinetic_solubility; method in brief: as §1
[4] = Intrinsic clearance in human liver microsomes in presence of NADPH-regenerating system incubated over 60 mins; assay type: ADME, Microsome; conditions: read-out: CLH
Method in brief: (§2)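 Compounds incubated at 37 °C with liver microsomes at 0.4 mg/mL protein. Reaction started by adding an NADPH-regenerating system and quenched with acetonitrile containing diazepam internal standard at several time points over 60 min. No-NADPH controls were quenched at 2, 30 and 60 min.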

[5] = Intrinsic clearance in mouse liver microsomes in presence of NADPH-regenerating system incubated over 60 mins; assay type: ADME, Microsome; conditions: read-out: CLH; method in brief: as §2
[6] = molecular target: Albumin (Homo sapiens, UniProt P02768); test: Protein binding to human albumin by HPLC analysis; assay type: ADME; conditions: isolated protein
Sequence of Albumin (P02768 whole entry): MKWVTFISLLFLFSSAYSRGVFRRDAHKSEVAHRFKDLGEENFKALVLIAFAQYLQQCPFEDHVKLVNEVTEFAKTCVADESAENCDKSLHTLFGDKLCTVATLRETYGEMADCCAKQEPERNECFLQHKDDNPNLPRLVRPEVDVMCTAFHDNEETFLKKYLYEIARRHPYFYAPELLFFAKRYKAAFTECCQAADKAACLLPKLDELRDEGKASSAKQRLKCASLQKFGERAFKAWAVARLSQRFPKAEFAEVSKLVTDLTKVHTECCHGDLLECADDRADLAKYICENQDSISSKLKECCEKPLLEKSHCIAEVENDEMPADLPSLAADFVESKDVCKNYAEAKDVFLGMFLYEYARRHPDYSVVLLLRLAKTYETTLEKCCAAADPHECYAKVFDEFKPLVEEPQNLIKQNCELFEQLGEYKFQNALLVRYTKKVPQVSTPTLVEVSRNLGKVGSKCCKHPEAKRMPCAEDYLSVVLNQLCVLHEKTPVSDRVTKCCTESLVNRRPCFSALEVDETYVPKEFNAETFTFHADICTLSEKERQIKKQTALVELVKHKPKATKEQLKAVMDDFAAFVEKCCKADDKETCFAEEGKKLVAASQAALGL
Method in brief: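 Binding estimated chromatographically using a gradient HPLC method derived from the Valko approach.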

[7] = test system: Schistosoma mansoni; test: Antischistosomal activity against Schistosoma mansoni infected in NMRI mouse assessed as reduction in total adult worm burden at 400 mg/kg, po administered as single dose starting on day 49 post-infection and measured at 28 days post treatment relative to control; assay type: functional; set-up: scale not given: the % may be the effect or the level left
[8] = test system: HFF; test: Cytotoxicity in HFF assessed as reduction in cell viability up to 50 uM incubated for 24 hrs by Alamar blue sye based assay; conditions: human
Method in brief: (§3)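 Cells maintained in D10 medium were grown to confluence, then exposed to increasing compound concentrations (0–100 μM) for 24 h. Alamar blue (10 mM) was then added for 4 h, and viability was read as fluorescence.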

[9] = test system: U2OS; test: Cytotoxicity in human U2OS assessed as reduction in cell viability up to 50 uM incubated for 24 hrs by Alamar blue sye based assay; method in brief: as §3
[10] = test system: HEK-293T; test: Cytotoxicity in human HEK293T assessed as reduction in cell viability up to 50 uM incubated for 24 hrs by Alamar blue sye based assay; method in brief: as §3
[11] = Cytotoxicity in human HC04 assessed as reduction in cell viability up to 50 uM incubated for 24 hrs by Alamar blue sye based assay; method in brief: as §3
[12] = test system: Schistosoma mansoni; test: Antischistosomal activity against Schistosoma mansoni infected in mouse assessed as reduction in adult worm burden at 400 mg/kg, po administered as single dose relative to control; assay type: functional; set-up: scale not given: the % may be the effect or the level left
[13] = test system: Schistosoma japonicum; test: Antischistosomal activity against Schistosoma japonicum infected in mouse assessed as reduction in adult worm burden at 400 mg/kg, po administered as single dose relative to control; assay type: functional; set-up: scale not given: the % may be the effect or the level left
[14] = test system: Schistosoma haematobium; test: Antischistosomal activity against Schistosoma haematobium infected in mouse assessed as reduction in adult worm burden at 400 mg/kg, po administered as single dose relative to control; assay type: functional; set-up: scale not given: the % may be the effect or the level left
[15] = test system: Schistosoma mansoni; test: Antischistosomal activity against Schistosoma mansoni infected in mouse assessed as reduction in juvenile worm burden at 200 mg/kg, po administered as single dose relative to control; assay type: functional; set-up: scale not given: the % may be the effect or the level left
Method in brief: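 Female NMRI mice, 4 weeks old, infected subcutaneously with about 100 S. mansoni cercariae. Juvenile-stage treatment was a single oral dose on day 21 post-infection in 7% v/v Tween 80 / 3% v/v ethanol (10 mL/kg). Untreated infected mice (n = 8) served as controls. Necropsy by CO2 21 days post-treatment, with worms picked, sexed and counted.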

[16] = test system: Schistosoma mansoni; test: Antischistosomal activity against Schistosoma mansoni; assay type: functional, organism-based
[17] = test system: Schistosoma japonicum; test: Antischistosomal activity against Schistosoma japonicum; assay type: functional, organism-based

SMILES | logD [1] | solubility kinetic at 0.5 h [2] | solubility kinetic at 0.5 h [3] | microsomal CLint [4] | microsomal CLint [5] | PPB [6] | Activity [7] | Activity [8] | Activity [9] | Activity [10] | Activity [11] | Activity [12] | Activity [13] | Activity [14] | Activity [15] | IC50 [16] | IC50 [17]
CC(C)(Oc1ccc([C@H]2CC[C@]3(CC2)OOC2(O3)C3CC4CC(C3)CC2C4)cc1)C(=O)O (stereo partly drawn) | 3.1 | < 1.6 µg/mL | 3.1 to 6.3 µg/mL (≈ 7 to 14.2 µM) | < 7 µL/min/mg | 7 µL/min/mg | > 99.5% | 48% | – | – | – | – | – | – | – | – | – | –
CS(=O)(=O)NC(=O)COc1ccc([C@H]2CC[C@]3(CC2)OOC2(O3)C3CC4CC(C3)CC2C4)cc1 (stereo partly drawn) | 3 | < 1.6 µg/mL | 6.3 to 12.5 µg/mL (≈ 12.8 to 25.4 µM) | < 7 µL/min/mg | 12 µL/min/mg | – | 53% | – | – | – | – | – | – | – | – | – | –
O=C(O)CCCOc1ccc([C@H]2CC[C@]3(CC2)OOC2(O3)C3CC4CC(C3)CC2C4)cc1 (stereo partly drawn) | 3.6 | < 3.1 µg/mL | < 1.6 µg/mL | < 7 µL/min/mg | 8 µL/min/mg | > 99.5% | 55% | – | – | – | – | – | – | – | – | – | –
O=C(O)COc1ccc([C@H]2CC[C@]3(CC2)OOC2(O3)C3CC4CC(C3)CC2C4)cc1C(=O)O (stereo partly drawn) | 1.9 | < 3.1 µg/mL | > 100 µg/mL | < 7 µL/min/mg | 8 µL/min/mg | 99.1% | 0% | – | – | – | – | – | – | – | – | – | –
O=C(O)COc1ccc([C@H]2CC[C@]3(CC2)OOC2(O3)C3CC4CC2CC(C3)C4O)cc1 (stereo partly drawn) | 1.7 | < 1.6 µg/mL | 25 to 50 µg/mL (≈ 58.1 to 116 µM) | < 7 µL/min/mg | < 7 µL/min/mg | 98.5% | 14% | – | – | – | – | – | – | – | – | – | –
O=C(O)c1cccc([C@H]2CC[C@]3(CC2)OOC2(O3)C3CC4CC(C3)CC2C4)c1 (stereo partly drawn) | 3 | < 1.6 µg/mL | < 1.6 µg/mL | 12 µL/min/mg | 30 µL/min/mg | 98.9% | 63% | – | – | – | – | – | – | – | – | – | –
O=C(O)CNC(=O)COc1ccc([C@H]2CC[C@]3(CC2)OOC2(O3)C3CC4CC(C3)CC2C4)cc1 (stereo partly drawn) | 3 | 12.5 to 25 µg/mL (≈ 26.5 to 53 µM) | < 3.1 µg/mL | < 7 µL/min/mg | – | 98.5% | 76% | Non-Toxic | Non-Toxic | Non-Toxic | Non-Toxic | – | – | – | – | – | –
O=C(O)COc1c(Cl)cc([C@H]2CC[C@]3(CC2)OOC2(O3)C3CC4CC(C3)CC2C4)cc1Cl (stereo partly drawn) | 3.3 | < 3.1 µg/mL | 3.1 to 6.3 µg/mL (≈ 6.41 to 13 µM) | – | – | – | 32% | – | – | – | – | – | – | – | – | – | –
O=C(O)COc1ccc([C@H]2CC[C@]3(CC2)OOC2(O3)C3CC4CC(C3)CC2C4)cc1 (stereo partly drawn) | 2.9 | < 1.6 µg/mL | 6.3 to 12.5 µg/mL (≈ 15.2 to 30.2 µM) | – | – | – | – | – | – | – | – | 80% | 69% | 86% | 84% | 44 µM | 39 µM
CS(=O)(=O)O.O=C(O)COc1ccc([C@H]2CC[C@]3(CC2)OOC2(O3)C3CC4CC2CC(C3)N4)cc1 (stereo partly drawn) | 1.3 | 3.1 to 6.3 µg/mL | < 1.6 µg/mL | 35 µL/min/mg | 27 µL/min/mg | – | 29% | – | – | – | – | – | – | – | – | – | –
CS(=O)(=O)O.O=C(O)C1CN(Cc2ccc([C@H]3CC[C@]4(CC3)OOC3(O4)C4CC5CC(C4)CC3C5)cc2)C1 (stereo partly drawn) | – | 6.3 to 12.5 µg/mL | < 1.6 µg/mL | 7 µL/min/mg | 10 µL/min/mg | – | 43% | – | – | – | – | – | – | – | – | – | –
O=C(O)COc1ccc([C@H]2CC[C@]3(CC2)OOC2(O3)C3CC4CC2CC(C3)C4(F)F)cc1 (stereo partly drawn) | 2.9 | < 1.6 µg/mL | 12.5 to 25 µg/mL (≈ 27.7 to 55.5 µM) | 23 µL/min/mg | 130 µL/min/mg | 99.4% | 57% | – | – | – | – | – | – | – | – | – | –
C[C@H]1[C@@H](O)O[C@@H]2O[C@@]3(C)CC[C@H]4[C@H](C)CC[C@@H]1[C@@]24OO3 [ARTENIMOL] | – | – | – | – | – | – | 66% | – | – | – | – | – | – | – | – | – | –
